Experimental data gathered from unrelated publications.
Each line is one published result; the experiments were not run side by side.
Target: D(2) dopamine receptor (DRD2, Homo sapiens, UniProt P14416)

O=C(O)[C@H]1[C@H](Cn2nnc3ccccc3c2=O)CC[C@@H]1C(=O)c1ccc(OCCC2CCOCC2)cc1  inhibition (ligand displacement; 10 µM): 30.3%
NS(=O)(=O)c1ccc(CCNCc2ccc(OCc3cccs3)cc2)cc1  inhibition (enzyme activity, inhibitor; 10 µM): 23.9%
COc1ccccc1N1CCN(CCCCN2CCc3ccccc3C2=O)CC1  inhibition (ligand displacement, radioligand; 10 µM): 97.5%
Cc1cccc(N2CCN(CC(O)COc3ccc4ccccc4c3)CC2)c1C (stereo not shown)  inhibition (enzyme activity, inhibitor; 10 µM): 24.4%
Cn1nc(C(=O)NCc2ccc(C(=O)O)cc2)cc1-c1ccc2[nH]ccc2c1  inhibition (ligand displacement; 10 µM): -14.4%
Cc1nc2cc(OCCCCN3CCN(c4cccc5c4OCCO5)CC3)ccc2s1  Emax (β-arrestin recruitment, agonist; HTLA): 35%
Cc1ccnc(OC[C@H]2CN(CC(=O)N3CCc4ccccc43)CCO2)c1  inhibition (ligand displacement, radioligand; 10 µM): -7.3%
O=C(CCCN1CCC(O)(c2ccc(Br)cc2)CC1)c1ccc(F)cc1  kon (binding): 2.67e+06 M⁻¹ s⁻¹
c1cncc(OC[C@@H]2CN(CCN3CCc4ccccc43)CCO2)c1  inhibition (ligand displacement, radioligand; 10 µM): 20.9%
CO[C@H]1CC[C@H](CNc2ccc(S(=O)(=O)NC(=O)c3ccc(N4CCN(CC5=C(c6ccc(Cl)cc6)CC(C)(C)CC5)CC4)cc3Oc3cnc4[nH]ccc4c3)cc2[N+](=O)[O-])CC1  inhibition (ligand displacement; 10 µM): -24%
O=C1c2ccccc2CCN1CCCCN1CCN(c2ccccn2)CC1  inhibition (ligand displacement, radioligand; 10 µM): 86.6%
CC(=O)Nc1ccc(N2CC(O)=C(c3nc4ccccc4[nH]3)C2=N)cc1  inhibition (enzyme activity, inhibitor; 10 µM): 17.1%
COc1cccc(OC[C@H]2CN(CCN3CCc4ccccc43)CCO2)c1  inhibition (ligand displacement, radioligand; 10 µM): 31.5%
COc1cc(OC)c(OC)cc1CN1CCN(Cc2c[nH]c3ccccc23)CC1  inhibition (enzyme activity, inhibitor; 10 µM): 34.6%
CCS(=O)(=O)c1cc2cc(C[C@](O)(CC(C)(C)c3ccc(F)cc3C(N)=O)C(F)(F)F)[nH]c2cn1  inhibition (ligand displacement; 10 µM): -12.2%
Cc1ccc(OC[C@H]2CN(CCN3CCc4ccccc43)CCO2)cn1  inhibition (ligand displacement, radioligand; 10 µM): 16.2%
Cc1[nH]n(-c2ccc([N+](=O)[O-])cc2)c(=O)c1C=NCCN1CCN(C(=O)c2cccc(F)c2)CC1  inhibition (enzyme activity, inhibitor; 10 µM): 20.6%
O=C(CN1CCO[C@H](COc2ccccc2)C1)N1CCc2ccccc21  inhibition (ligand displacement, radioligand; 10 µM): 13.6%
CCc1ccc(N2CCN(CC(O)COc3ccc(C(C)=O)cc3OC)CC2)cc1 (stereo not shown)  inhibition (enzyme activity, inhibitor; 10 µM): 11.2%
CN1CCN(C(=O)C(C)(C)c2ccc(C(=O)Nc3cn4cc(-c5cc(C(C)(C)C)cc(C(C)(C)C)c5)ccc4n3)cc2)CC1  inhibition (ligand displacement; 10 µM): 57.5%
O=C(c1ccccc1Cl)N1CCN(CCNc2cc(=O)oc3ccccc23)CC1  inhibition (enzyme activity, inhibitor; 10 µM): 31.2%
Cc1cc(NC(=O)c2cccc(S(F)(F)(F)(F)F)c2)cc(-n2ccn3nc(-c4cccnc4)cc23)c1  inhibition (ligand displacement, radioligand; 10 µM): 12.3%
Clc1cncc(OC[C@@H]2CN(CCN3CCc4ccccc43)CCO2)c1  inhibition (ligand displacement, radioligand; 10 µM): 60%
COc1ccc(N2CCN(CC(O)COc3ccc(C(C)=O)cc3OC)CC2)cc1 (stereo not shown)  inhibition (enzyme activity, inhibitor; 10 µM): 27.4%
C[C@H](c1ccnc(Nc2nc3ccc(-c4cc(N(C)C)ncn4)cc3[nH]2)c1)N1CCN(C(=O)CC(F)(F)F)CC1  inhibition (ligand displacement; 10 µM): 5.66%
